From ChEMBL document CHEMBL1149885, “Active core structure of terfestatin A, a new specific inhibitor of auxin signaling” (Bioorg Med Chem, 2008)
Calls of active or inactive are those of the source. The rule behind the calls is not given here.

The molecules below were run on Arabidopsis (assay: Inhibition of indole-3-acetic acid-induced GUS reporter gene expression in Arabidopsis BA3 at 50 uM after 5 hrs).
Assay type: functional, organism-based
In short: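 Arabidopsis BA3::GUS seedlings (GUS under an auxin-responsive promoter) were grown vertically for 5 days under continuous light. They were moved into GM (0.5x MS salts, 1% sucrose, B5 vitamins, 0.2 g/L MES, pH 5.8) holding 50 µM derivative plus 1 µM IAA for 5 h. GUS was then stained histochemically with 1 mM X-Gluc at 37 °C for 3–4 h.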
With `CCCCOc1ccc(-c2c(O)cc(-c3ccccc3)c(O[C@@H]3O[C@H](CO)[C@@H](O)[C@H](O)[C@H]3O)c2O)cc1` the Activity was “inactive”. `COc1c(O[C@@H]2O[C@H](CO)[C@@H](O)[C@H](O)[C@H]2O)c(-c2ccccc2)cc(O)c1-c1ccccc1` was tested, and the Activity was “inactive”. For `COCOc1c(-c2ccccc2)cc(O)c(-c2ccccc2)c1O`, the Activity was “Active”. For `Cc1ccc(-c2c(O)cc(-c3ccccc3)c(O[C@@H]3O[C@H](CO)[C@@H](O)[C@H](O)[C@H]3O)c2O)cc1`, the Activity was “inactive”. In the case of `CCCOc1c(-c2ccccc2)cc(O)c(-c2ccccc2)c1O`, the Activity is reported as “Active”. With `CC(=O)OC[C@H]1O[C@@H](Oc2c(-c3ccccc3)cc(O)c(-c3ccccc3)c2O)[C@H](OC(C)=O)[C@@H](OC(C)=O)[C@@H]1OC(C)=O` the Activity was “inactive”. In the case of `CCOc1c(-c2ccccc2)cc(O)c(-c2ccccc2)c1O`, the Activity is reported as “Active”. For `CCOC(=O)CCCCOc1ccc(-c2cc(O)c(-c3ccccc3)c(O)c2O[C@@H]2O[C@H](CO)[C@@H](O)[C@H](O)[C@H]2O)cc1`, the Activity was “inactive”. With `CCCCOc1c(-c2ccccc2)cc(O)c(-c2ccccc2)c1O` the Activity was “Active”. `CCCCCOc1c(-c2ccccc2)cc(O)c(-c2ccccc2)c1O` was tested, and the Activity was “Active”. `CC(C)COc1c(-c2ccccc2)cc(O)c(-c2ccccc2)c1O` was tested, and the Activity was “inactive”. With `CCCCCCOc1c(-c2ccccc2)cc(O)c(-c2ccccc2)c1O` the Activity was “inactive”. For `Oc1cc(-c2ccccc2)c(OCCCCCl)c(O)c1-c1ccccc1`, the Activity was “Active”. For `OC[C@H]1O[C@@H](Oc2ccc(O)c(-c3ccccc3)c2O)[C@H](O)[C@@H](O)[C@@H]1O`, the Activity was “inactive”. `Oc1cc(-c2ccccc2)c(OCC2CCCCC2)c(O)c1-c1ccccc1` was tested, and the Activity was “inactive”. With `CCCCOc1ccc(-c2cc(O)c(-c3ccccc3)c(O)c2O[C@@H]2O[C@H](CO)[C@@H](O)[C@H](O)[C@H]2O)cc1` the Activity was “inactive”. For `OC[C@H]1O[C@@H](Oc2c(O)cc(O)cc2-c2ccccc2)[C@H](O)[C@@H](O)[C@@H]1O`, the Activity was “inactive”. For `OC[C@H]1O[C@@H](Oc2c(-c3ccccc3)cc(O)c(-c3cccc4ccccc34)c2O)[C@H](O)[C@@H](O)[C@@H]1O` (single isomer, unassigned), the Activity was “inactive”. For `OC[C@H]1O[C@@H](Oc2cc(-c3ccccc3)c(O)cc2-c2ccccc2)[C@H](O)[C@@H](O)[C@@H]1O`, the Activity was “Active”. In the case of `Oc1cc(-c2ccccc2)c(OCC2CC2)c(O)c1-c1ccccc1`, the Activity is reported as “inactive”. In the case of `COC(=O)c1ccc(-c2cc(O)c(-c3ccccc3)c(O)c2O[C@@H]2O[C@H](CO)[C@@H](O)[C@H](O)[C@H]2O)cc1`, the Activity is reported as “inactive”. With `COc1cc(-c2ccccc2)c(O[C@H]2O[C@@H](CO)[C@H](O)[C@@H](O)[C@@H]2O)c(O)c1-c1ccccc1` the Activity was “inactive”.
